{"source": "paper PMC5316514", "about": "(Clinical cancer research : an official journal of the …, 2016)", "key": {"PDE4": {"tested_on": "PDE4", "conditions": "cited from earlier work"}, "AKT": {"tested_on": "AKT", "test": "AKT phosphorylation", "assay_type": "in vivo, human", "conditions": "5 of 8 patients; roflumilast single agent, day 8 vs day 0, PBMC, western blot"}, "Safety / adverse events": {"test": "Safety / adverse events", "assay_type": "in vivo, human", "method_in_brief": "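Ten patients received 21-day cycles of oral roflumilast 500 mcg daily. Prednisone 60 mg/m2 PO daily was added on days 8–14 of cycle 1 (maximum 100 mg daily) and on days 1–7 of later cycles. Incidence, severity, relationship and type of adverse events during treatment and follow-up were graded by NCI CTCAE version 4.03.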"}, "B cell lymphoma": {"tested_on": "B cell lymphoma", "conditions": "murine model of B cell lymphoma; cited from earlier work"}, "[1]": {"tested_on": "relapsed/refractory B cell malignancies", "test": "Clinical response and days in trial, phase Ib trial", "assay_type": "in vivo, human", "conditions": "roflumilast plus prednisone", "method_in_brief": "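Cycles lasted 21 days, with oral roflumilast 500 mcg daily throughout. Prednisone 60 mg/m2 PO daily was given on days 8–14 in cycle 1 (maximum 100 mg daily) and on days 1–7 in later cycles. Response was scored by International Working Group revised criteria for each disease.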"}, "PI3K": {"tested_on": "PI3K", "test": "PI3K activity", "assay_type": "in vivo, human"}, "[2]": {"conditions": "roflumilast 500 mcg PO daily plus prednisone, 10 patients"}, "[3]": {"conditions": "individual patient (UPN, diagnosis in the row)"}, "[4]": {"conditions": "individual patient, PI3K/AKT non-suppressors"}, "[5]": {"conditions": "individual patient, PI3K/AKT suppressors"}}, "note": "Values joined by “and” are separate entries in the source; they are usually repeats but may differ in a detail not shown here. Equal values may be shown once. “Also recorded” adds a separate entry of the source."}
{"smiles": "O=C(Nc1c(Cl)c[n+]([O-])cc1Cl)c1ccc(OC(F)F)c(OCC2CC2)c1", "note": "[roflumilast N-oxide]", "values": [{"measurement": "IC50 for inhibition of PDE4", "setting": "PDE4", "value": 0.8, "unit": "ng/mL"}]}
{"smiles": "O=C(Nc1c(Cl)cncc1Cl)c1ccc(OC(F)F)c(OCC2CC2)c1", "note": "[roflumilast]", "values": [{"measurement": "samples with marked suppression of pAKT (T308) levels", "setting": "AKT", "value": 62.5, "unit": "%"}, {"measurement": "transitory episode of suicidal ideation, patients", "setting": "Safety / adverse events; UPN#10, end of first cycle, resolved upon cessation of study drug", "value": "One patient"}, {"measurement": "transient ≥ grade 2 neutropenia, patients", "setting": "Safety / adverse events; roflumilast 500 mcg PO daily plus prednisone, 3 of 10 patients", "value": 30, "unit": "%"}, {"measurement": "grade 4 events", "setting": "Safety / adverse events; [2]", "value": "no grade 4 events"}, {"measurement": "incidence of most common ≥Grade 2 treatment-related AEs (fatigue, anorexia, neutropenia), all causality", "setting": "Safety / adverse events; [2]", "value": "≥ 25", "unit": "%"}, {"measurement": "tolerability of treatment", "setting": "Safety / adverse events; [2]", "value": "generally well tolerated"}, {"measurement": "survival", "setting": "B cell lymphoma", "value": "improved"}, {"measurement": "tumor burden", "setting": "B cell lymphoma", "value": "significantly suppressed"}, {"measurement": "partial response or stable disease, share of evaluable patients", "setting": "[1]; 6 of nine evaluable patients", "value": 66, "unit": "%"}, {"measurement": "average days in trial, true PI3K/AKT suppressor profile", "setting": "[1]; clinically evaluable patients", "value": 156, "unit": "days"}, {"measurement": "average days in trial, without PI3K/AKT suppression", "setting": "[1]; clinically evaluable patients", "value": 91, "unit": "days"}, {"measurement": "days in trial, range, true PI3K/AKT suppressor profile", "setting": "[1]; clinically evaluable patients", "value": "49 to 315", "unit": "days"}, {"measurement": "days in trial, range, without PI3K/AKT suppression", "setting": "[1]; clinically evaluable patients", "value": "28 to 139", "unit": "days"}, {"measurement": "partial response or stable disease in PI3K/AKT suppressor group", "setting": "[1]; four of five patients", "value": 80, "unit": "%"}, {"measurement": "Best response", "setting": "[1]; [3]", "value": "Stable disease; also recorded: Withdrawn; also recorded: Progressed; also recorded: Partial response"}, {"measurement": "days in trial (second figure of No of cycles/days in trial)", "setting": "[1]; [3]", "value": "4 / 105 days and 4 / 98 days and 1 / 29 days and 2 / 46 days and 8 / 190 days and 13 / 315 days and 2 / 49 days and 1 / 28 days and 5 / 139 days and 5 / 127 days"}, {"measurement": "Best response", "setting": "[1]; [4]", "value": "Stable disease; also recorded: Progressed"}, {"measurement": "Days on trial", "setting": "[1]; [4]", "value": "139 days and 105 days and 29 days and 28 days"}, {"measurement": "Best response", "setting": "[1]; [5]", "value": "Stable disease; also recorded: Partial response; also recorded: Progressed"}, {"measurement": "Days on trial", "setting": "[1]; [5]", "value": "190 days and 315 days and 49 days and 127 days and 98 days"}, {"measurement": "patients with early progression (during first or second cycle)", "setting": "[1]; of nine evaluable patients", "value": 3, "unit": "patients"}, {"measurement": "days in trial until progression, death or withdrawn consent, range", "setting": "[1]", "value": "28 to 315", "unit": "days"}, {"measurement": "median number of days in trial until progression, death or withdrawn consent", "setting": "[1]", "value": 105, "unit": "days"}, {"measurement": "average days in trial, patients of Hispanic origin", "setting": "[1]; p=0.08 vs non-Hispanic", "value": 193, "unit": "days"}, {"measurement": "IC50 for inhibition of PDE4", "setting": "PDE4", "value": 0.3, "unit": "ng/mL"}, {"measurement": "PI3K suppression in non-PI3K/AKT suppressors", "setting": "PI3K; n=4, no pAKT suppression, day 8 vs day 0, PBMC", "value": "< 25", "unit": "%"}, {"measurement": "patients with significantly suppressed PI3K activity, number of evaluated", "setting": "PI3K; roflumilast 500 mcg PO daily single agent, day 8 vs day 0, PBMC", "value": "7 of the 9"}, {"measurement": "patients evaluated with significantly suppressed PI3K activity", "setting": "PI3K; roflumilast as single agent, 7 days, PBMC", "value": 77, "unit": "%"}]}
